Laboratory results from ChEMBL document CHEMBL1158041, “Diterpenoids, norditerpenoids, and secosteroids from the Formosan soft coral Cespitularia hypotentaculata” (2006).
Converted amounts (≈) assume the structure as drawn.

How the values were obtained:
HT-29 = test: Cytotoxicity against human HT-29; format: functional
Outline: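 HT-29 human colon cells obtained from the American Type Culture Collection; cytotoxicity reported as ED50 in µg/mL.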

P388 = test: Cytotoxicity against mouse P388; format: functional
Outline: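 Murine P-388 leukemia cells were a gift from an academic laboratory; cytotoxicity reported as ED50 in µg/mL.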

[1] = read-out: ED50 (the source's name)

SMILES | Activity (HT-29) | Activity (P388) | EC50 (P388; [1]) [µg/mL] | EC50 (HT-29; [1]) [µg/mL]
C=C1CC[C@@H]2O[C@@]2(C)CC[C@@H]2/C(=C/C=C/C(C)C)C(=O)OC[C@@H]12 | Not toxic | Not toxic |  | 
C=C1CC[C@@H]2CCC3=C(C(=O)[C@H]([C@H]3O)[C@@]3(C)O[C@@H]3[C@@H](O)C1)C2(C)C | Not toxic | Not toxic |  | 
C=C1CC[C@@H]2CCC3=C([C@@H](C/C(C)=C/[C@@H](O)C1)OC3=O)C2(C)C [CESPITULARIN O] | Not toxic |  | 3.4 (≈ 10.7 µM) | 
C=C1CC[C@@H]2CCC3=C(C(=O)[C@H](C3=O)/C(C)=C/[C@@H](OC(C)=O)C1)C2(C)C | Not toxic | Not toxic |  | 
C=C1CC[C@@H]2CC[C@@H](O)[C@@](O)(C(=O)C/C(C)=C/[C@@H](O)C1)C2(C)C | Not toxic | Not toxic |  | 
C=C1CC[C@@H]2CCC3=C(C(=O)[C@H](C3=O)/C(C)=C/[C@@H](O)C1)C2(C)C | Not toxic | Not toxic |  | 
C=C1CC[C@@H]2CC[C@H](O)[C@@](O)(C(=O)C/C(C)=C/[C@@H](O)C1)C2(C)C | Not toxic | Not toxic |  | 
C=C1CC[C@@H]2CC[C@H](OC(=O)C/C(C)=C/[C@@H](O)C1)C(=O)C2(C)C | Not toxic | Not toxic |  | 
C=C1CC[C@@H]2CCC3=C(C(=O)[C@@H](/C(C)=C/[C@@H](OC(C)=O)C1)[C@H]3O)C2(C)C | Not toxic | Not toxic |  | 
CC(C)CCC[C@@H](C)[C@H]1CC[C@@H]([C@@H]2C[C@H]3O[C@]34C[C@@H](O)CC[C@]4(C)C2=O)[C@]1(C)CCO |  | Not toxic |  | 1 (≈ 2.3 µM)
CC(C)[C@@H](C)[C@@]1(C)C[C@@H]1[C@@H](C)[C@H]1CC[C@@H]([C@@H]2C[C@H]3O[C@]34C[C@@H](O)CC[C@]4(C)C2=O)[C@]1(C)CCO | Not toxic | Not toxic |  | 
C=C1CC[C@@H]2CCC3=C(C2(C)C)[C@@](OC)(C/C(C)=C/[C@@H](O)C1)OC3=O | Not toxic | Not toxic |  | 
